From PMC9817006 (Journal of psychopharmacology (Oxford, England), 2022)
Read-outs that look alike come from different tables or passages of the source.

Columns and labels:
[1] = tested on: C57BL/6J mice; β2 and α6 WT and KO mice; assay: Formalin test; type: in vivo
[2] = target: high sensitivity α4(2)β2(3) nAChR (Homo sapiens, UniProt P17787+P43681); assay: Two-electrode voltage clamp in Xenopus oocytes, HS α4β2; type: cell-based
Summary of the method: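 Human HS α4β2 nAChR from in vitro–transcribed cRNA in Xenopus oocytes. Two-electrode clamp at −60 mV, 24°C, in Ringer's (pH 7.2, 1 μM atropine) perfused at 2 ml/min. Test compound over a concentration range as 12 s applications with 181 s washout. Peak current and net charge taken relative to same-cell 10 μM ACh controls, then scaled to ACh maximum from separate experiments; ≥4 oocytes.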

[3] = target: low sensitivity α4(3)β2(2) nAChR (Homo sapiens, UniProt P17787+P43681); assay: Two-electrode voltage clamp in Xenopus oocytes, LS α4β2; type: cell-based
Sequence of low sensitivity α4(3)β2(2) nAChR (P17787 26-502): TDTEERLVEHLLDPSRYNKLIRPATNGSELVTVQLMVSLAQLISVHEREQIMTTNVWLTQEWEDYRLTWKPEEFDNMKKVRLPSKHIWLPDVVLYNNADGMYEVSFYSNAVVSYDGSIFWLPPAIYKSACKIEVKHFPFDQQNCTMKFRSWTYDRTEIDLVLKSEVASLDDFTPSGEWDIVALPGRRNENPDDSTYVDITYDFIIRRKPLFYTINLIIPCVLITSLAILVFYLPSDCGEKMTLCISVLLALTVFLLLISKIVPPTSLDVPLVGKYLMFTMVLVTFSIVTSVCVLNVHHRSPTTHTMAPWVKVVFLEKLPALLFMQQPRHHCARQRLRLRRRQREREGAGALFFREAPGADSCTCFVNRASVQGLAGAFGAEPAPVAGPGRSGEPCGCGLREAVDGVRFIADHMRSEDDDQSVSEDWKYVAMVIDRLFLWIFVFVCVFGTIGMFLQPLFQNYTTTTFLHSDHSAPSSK
Sequence of low sensitivity α4(3)β2(2) nAChR (P43681 29-627 limits assumed): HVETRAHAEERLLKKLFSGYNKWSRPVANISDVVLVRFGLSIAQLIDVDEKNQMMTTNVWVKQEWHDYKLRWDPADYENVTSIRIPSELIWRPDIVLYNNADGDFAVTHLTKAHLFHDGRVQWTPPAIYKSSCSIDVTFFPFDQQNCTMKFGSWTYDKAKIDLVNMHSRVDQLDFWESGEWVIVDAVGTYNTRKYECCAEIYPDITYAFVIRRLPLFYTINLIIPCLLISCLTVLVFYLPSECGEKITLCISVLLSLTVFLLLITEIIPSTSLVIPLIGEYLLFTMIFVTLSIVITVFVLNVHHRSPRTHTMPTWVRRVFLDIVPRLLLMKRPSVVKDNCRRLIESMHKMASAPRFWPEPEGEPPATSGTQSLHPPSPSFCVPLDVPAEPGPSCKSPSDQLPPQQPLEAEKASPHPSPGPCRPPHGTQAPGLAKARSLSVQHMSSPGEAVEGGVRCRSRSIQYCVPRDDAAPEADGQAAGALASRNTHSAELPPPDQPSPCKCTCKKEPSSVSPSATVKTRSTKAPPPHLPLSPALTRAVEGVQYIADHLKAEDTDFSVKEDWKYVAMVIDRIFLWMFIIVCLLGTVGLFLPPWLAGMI
Sequence of low sensitivity α4(3)β2(2) nAChR (P43681 29-627 limits assumed): as above
Summary of the method: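 LS α4β2 nAChR (human, cRNA in Xenopus oocytes) clamped at −60 mV, 24°C, with Ringer's (pH 7.2, 1 μM atropine) at 2 ml/min. Varying test compound concentrations applied for 12 s, then 181 s washout. Peak currents and net charge normalized to same-cell 100 μM ACh controls, then adjusted to ACh maximum determined separately; at least four oocytes.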

[4] = tested on: C57BL/6J mice; β2 WT and KO mice; assay: Locomotor activity; type: in vivo
Summary of the method: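 Saline or test compound was given s.c. 15 min before mice entered photocell cages with two banks of eight beams. Beam interruptions were counted over 30 min. β2 WT and KO mice (8/group) received 0.5 mg/kg. For repeated dosing, mice (12/group) received saline or 0.01, 0.1, 0.5 or 1 mg/kg daily for 5 days, had 2 days without injection, and were challenged on day 8.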

[5] = tested on: C57BL/6J mice; β2 WT and KO mice; assay: Body temperature; type: in vivo; conditions: 0.5 mg/kg s.c.
Summary of the method: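 Mixed-sex β2 WT and KO mice on a C57BL/6J background, 8/group, given saline or test compound 0.5 mg/kg s.c. Rectal temperature read by thermistor probe inserted 24 mm, just before and at set times after injection. Change from pre-treatment reading computed per mouse; room temperature 21–24°C.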

[6] = tested on: C57BL/6J mice; assay: Tail-flick test; type: in vivo; conditions: 0.5 mg/kg s.c., 5-120 min
Summary of the method: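 Tail-flick test. A control latency (2–4 sec) was measured for each mouse before dosing, with a 10 sec maximum. Mice (n=6/group) received saline or test compound 0.5 mg/kg s.c. and were tested at 5, 10, 15, 30, 60 and 120 min. %MPE = ((test−control)/(10−control)) × 100.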

[7] = target: β3α4β2α6β2 nAChR (Homo sapiens, UniProt P17787+P43681+Q15825); assay: Two-electrode voltage clamp in Xenopus oocytes, α6-containing concatemer; type: cell-based
Sequence of β3α4β2α6β2 nAChR (P43681 29-627 limits assumed): as above
Sequence of β3α4β2α6β2 nAChR (P17787 26-502): as the sequence (P17787 26-502) above
Sequence of β3α4β2α6β2 nAChR (Q15825 26-494): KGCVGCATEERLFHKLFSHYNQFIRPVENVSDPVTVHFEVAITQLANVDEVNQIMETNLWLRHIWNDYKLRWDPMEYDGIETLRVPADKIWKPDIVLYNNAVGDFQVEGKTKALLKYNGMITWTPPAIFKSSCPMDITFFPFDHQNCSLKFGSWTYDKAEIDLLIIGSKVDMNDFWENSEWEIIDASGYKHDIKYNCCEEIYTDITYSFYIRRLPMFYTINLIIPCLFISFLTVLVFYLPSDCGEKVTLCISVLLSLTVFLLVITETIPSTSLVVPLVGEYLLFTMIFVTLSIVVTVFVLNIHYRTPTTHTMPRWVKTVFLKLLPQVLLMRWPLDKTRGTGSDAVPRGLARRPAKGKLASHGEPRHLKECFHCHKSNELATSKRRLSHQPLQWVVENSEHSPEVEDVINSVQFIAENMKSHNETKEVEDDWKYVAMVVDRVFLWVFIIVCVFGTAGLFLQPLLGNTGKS
Sequence of β3α4β2α6β2 nAChR (P17787 26-502): as the sequence (P17787 26-502) above
Summary of the method: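 α6-containing receptor expressed in Xenopus oocytes as a five-subunit human β3α4β2α6β2 concatemer cRNA. Voltage clamp at −60 mV, 24°C, in Ringer's (pH 7.2, 1 μM atropine). Test compound applied 12 s at varying concentrations, 181 s washout. Peak current and net charge referenced to same-cell 30 μM ACh controls and rescaled to ACh maximum from other experiments; ≥4 oocytes.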

[8] = tested on: ICR mice; assay: Hot-plate test; type: in vivo
Summary of the method: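 Hot plate at 55.0 °C, mouse confined in a 10 cm glass cylinder. Two control latencies taken ≥10 min apart; endpoint is a jump or paw lick. ICR mice (6/group) given test compound s.c. (0.001–0.5 mg/kg) or saline and tested 5–120 min post-dose. %MPE = (test−control)/(40−control)×100.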

[9] = tested on: rats; conditions: ref Freitas et al., 2016; cited from earlier work
[10] = tested on: C57BL/6J mice; assay: Hot-plate test; type: in vivo; conditions: 0.5 mg/kg s.c., 5-120 min
Summary of the method: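 Hot plate held at 55.0 °C, with mice confined in a 10 cm glass cylinder. Two control latencies were taken at least 10 min apart. Latency was scored at a jump or at licking of the front or hind paws. Mice (n=6/group) received saline or test compound 0.5 mg/kg s.c. and were tested at 5, 10, 15, 30, 60 and 120 min. %MPE = ((test−control)/(40−control)) × 100.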

[11] = C57BL/6J mice, 0.5 mg/kg s.c., pretreatment 5, 15, 30, 60 min
[12] = α6 WT and KO mice, 0.5 mg/kg s.c., 15 min pretreatment
[13] = β2 WT mice, 0.5 mg/kg s.c., 15 min pretreatment
[14] = α4(2)β2(3), normalized to the maximum ACh responses
[15] = α4(3)β2(2), normalized to the maximum ACh responses
[16] = β3α4β2α6β2, normalized to the maximum ACh responses

Sequence of high sensitivity α4(2)β2(3) nAChR (P17787 26-502): as above
Sequence of high sensitivity α4(2)β2(3) nAChR (P43681 29-627 limits assumed): as the sequence (P43681 29-627 limits assumed) above
Sequence of high sensitivity α4(2)β2(3) nAChR (P17787 26-502): as the sequence (P17787 26-502) above

Ic1cncc(OC[C@@H]2CCN2)c1 [5IA, 5-Iodo-A-85380]
Paw licking, formalin test phase I, time course (in words) [1, 11]: significant effects of 5IA treatment at 5, 15, 30, and 60 min in phase I
Paw licking, formalin test phase II, time course (in words) [1, 11]: significant differences observed at only 5 and 15 minutes
Paw licking, formalin test, dose-response (in words) ([1]; C57BL/6J mice, 0.01, 0.1, 0.5 mg/kg s.c., 15 min pretreatment, vs vehicle): significant attenuation of paw licking responses at 0.1 and 0.5 mg/kg
Paw licking, formalin test phase I (in words) [1, 12]: completely blocked the paw licking behavior in both α6 WT and KO mice in phase I
Paw licking, formalin test phase II (in words) [1, 12]: only partially inhibited it in phase II
Paw licking, formalin test phase I (in words) [1, 13]: significantly attenuated paw licking time in phase I
Paw licking, formalin test phase II (in words) [1, 13]: partially decreased paw licking time in phase II
Effect on current duration (in words) ([2]; HS α4β2 receptors): prolonged the currents
Efficacy (in words) ([2]; high sensitivity α4(2)β2(3)): full agonist
EC50 ([2]; read-out: Net Charge EC50, α4(2)β2(3)): 62 ± 11 nM
EC50 ([2]; read-out: Peak Currents EC50, α4(2)β2(3)): 42 ± 2 nM
Net Charge Imax [2, 14]: 3.0 ± 0.18
Peak Currents Imax [2, 14]: 1.3 ± 0.02
Efficacy (in words) ([3]; low sensitivity α4(3)β2(2)): very low efficacy
EC50 ([3]; read-out: Net Charge EC50, α4(3)β2(2)): 25 ± 14 nM
EC50 ([3]; read-out: Peak Currents EC50, α4(3)β2(2)): 37 ± 6.3 nM
Net Charge Imax [3, 15]: 0.22 ± 0.04
Peak Currents Imax [3, 15]: 0.22 ± 0.1
Locomotion after repeated injection, low dose (in words) ([4]; C57BL/6J mice, 0.01 mg/kg s.c. for 5 days, vs vehicle): stimulant effects on locomotion at days 3 and 5
Locomotion after repeated injection, higher doses (in words) ([4]; C57BL/6J mice, 0.5 and 1 mg/kg s.c. for 5 days, days 1 and 2, vs vehicle): depressive effects at higher doses (0.5 and 1 mg/kg)
Tolerance to locomotor depressant effects (in words) ([4]; C57BL/6J mice, repeated injection of higher doses): Tolerance to the depressant effects of higher doses of 5IA developed progressively after day 2
Attenuation of locomotion in β2 WT vs KO mice (in words) ([4]; β2 WT and KO mice, 0.5 mg/kg s.c.): this effect was only observed in β2 WT mice and not in β2 KO mice
Body temperature, time course (in words) ([5]; C57BL/6J mice, vs vehicle): significant reductions in body temperature in comparison to their vehicle controls at 15-, 30- and 60-min
Hypothermic effect in β2 KO vs WT mice (in words) ([5]; β2 WT and KO mice): significantly abolished in β2 KO mice
Effect on acute thermal antinociception, tail-flick test (in words) [6]: no significant effect of 5IA on acute thermal antinociception in the hot plate or tail-flick test
EC50 ([7]; read-out: Net Charge EC50, β3α4β2α6β2): 19 ± 0.4 nM
EC50 ([7]; read-out: Peak Currents EC50, β3α4β2α6β2): 11 ± 0.01 nM
Efficacy (in words) ([7]; α6-containing subtypes): intermediate efficacy
Net Charge Imax [7, 16]: 0.76 ± 0.01
Peak Currents Imax [7, 16]: 0.78 ± 0.1
Antinociceptive response, hot-plate test ([8]; 0.001 mg/kg s.c., 5 min after injection): 8 ± 3 % MPE
Antinociceptive response, hot-plate test ([8]; 0.001 mg/kg s.c., 10 min after injection): 10 ± 3 % MPE
Antinociceptive response, hot-plate test ([8]; 0.001 mg/kg s.c., 15 min after injection): 10 ± 5 % MPE
Antinociceptive response, hot-plate test ([8]; 0.001 mg/kg s.c., 30 min after injection): 4 ± 3 % MPE
Antinociceptive response, hot-plate test ([8]; 0.001 mg/kg s.c., 60 min after injection): 8 ± 5 % MPE
Antinociceptive response, hot-plate test ([8]; 0.001 mg/kg s.c., 120 min after injection): 11 ± 5 % MPE
Antinociceptive response, hot-plate test ([8]; 0.01 mg/kg s.c., 5 min after injection): 9 ± 3 % MPE
Antinociceptive response, hot-plate test ([8]; 0.01 mg/kg s.c., 10 min after injection): 7 ± 3 % MPE
Antinociceptive response, hot-plate test ([8]; 0.01 mg/kg s.c., 15 min after injection): 7 ± 3 % MPE
Antinociceptive response, hot-plate test ([8]; 0.01 mg/kg s.c., 30 min after injection): 5 ± 3 % MPE
Antinociceptive response, hot-plate test ([8]; 0.01 mg/kg s.c., 60 min after injection): 13 ± 6 % MPE
Antinociceptive response, hot-plate test ([8]; 0.01 mg/kg s.c., 120 min after injection): 5 ± 3 % MPE
Antinociceptive response, hot-plate test ([8]; 0.1 mg/kg s.c., 5 min after injection): 7 ± 2 % MPE
Antinociceptive response, hot-plate test ([8]; 0.1 mg/kg s.c., 10 min after injection): 6 ± 3 % MPE
Antinociceptive response, hot-plate test ([8]; 0.1 mg/kg s.c., 15 min after injection): 3 ± 2 % MPE
Antinociceptive response, hot-plate test ([8]; 0.1 mg/kg s.c., 30 min after injection): 0 ± 0 % MPE
Antinociceptive response, hot-plate test ([8]; 0.1 mg/kg s.c., 60 min after injection): 8 ± 4 % MPE
Antinociceptive response, hot-plate test ([8]; 0.1 mg/kg s.c., 120 min after injection): 14 ± 6 % MPE
Antinociceptive response, hot-plate test ([8]; 0.5 mg/kg s.c., 5 min after injection): 17 ± 5 % MPE
Antinociceptive response, hot-plate test ([8]; 0.5 mg/kg s.c., 10 min after injection): 11 ± 8 % MPE
Antinociceptive response, hot-plate test ([8]; 0.5 mg/kg s.c., 15 min after injection): 18 ± 9 % MPE
Antinociceptive response, hot-plate test ([8]; 0.5 mg/kg s.c., 30 min after injection): 10 ± 6 % MPE
Antinociceptive response, hot-plate test ([8]; 0.5 mg/kg s.c., 60 min after injection): 11 ± 7 % MPE
Antinociceptive response, hot-plate test ([8]; 0.5 mg/kg s.c., 120 min after injection): 11 ± 4 % MPE
Effect on acute thermal antinociception, hot plate test (in words) ([8]; 0.001-0.5 mg/kg s.c., 5-120 min): no significant effect of 5IA on acute thermal antinociception in the hot plate test
Intracranial self-stimulation (ICSS) (in words) [9]: dose-dependently produced facilitated intracranial self-stimulation (ICSS)
Effect on acute thermal antinociception, hot plate test (in words) [10]: no significant effect of 5IA on acute thermal antinociception in the hot plate or tail-flick test
